For data set [1] the following is noted: cited from earlier work.
Data set [2] in a line: Stopped-flow kinetics of release of NO from the nitrophorins. It counts as binding, Rhodnius prolixus. An outline of the steps: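 Stopped-flow measurement of NO release from NO-bound nitrophorins with native or M0-bearing N-termini. Dissociation Kd obtained at pH 5.0 and 7.5 in dilute solution, 5–10 μM protein in 100 mM sodium phosphate buffer.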
Data set [3] in a line: Size-exclusion FPLC retention of nitrophorins, mutants and ligand complexes. As to conditions: under any conditions / at any pH. It counts as physicochemical, Rhodnius prolixus. An outline of the steps: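 Analytical run on Superdex75 at 4 °C in 100 mM sodium acetate, NaCl added to 220 mM total ionic strength. Protein at 1 mM was run at pH 5.0, 5.25, 5.5 and 5.75. Separately, protein from 1 to 0.025 mM was run at pH 5.0. Elution position compared with molecular weight standards.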
In general terms: Size exclusion chromatography separates by hydrodynamic size, large species first.

Read-outs that look alike come from different tables or passages of the source.

In the case of “NP2(D1A): D1A mutant of NP2, no M0 present”, the “NO Kd (NO dissociation)” value in data set [1] (pH 5.0, ref 29) is on record as 0.015 ± 0.005 s^–1; in data set [1] (pH 7.5), 0.089 ± 0.002 s^–1.

Regarding “NP2: nitrophorin 2 of Rhodnius prolixus; in b68 named without construct”, the “factor by which having M0 present increased the Kd for the loss of NO” value in data set [2] (pH 5.0) was 1.6; in data set [2] (pH 7.5), 1.7.

Consider “(M0)NP2: recombinant NP2 retaining M0 (N-terminus MDCST...)”, for which the “NO Kd (NO dissociation)” value in data set [1] (column pH 7.5, measured at pH 8.0 rather than pH 7.5 (footnote a)) is recorded as 0.12 ± 0.01 ^a s^–1; in data set [1] (pH 5.0, ref 17) it was 0.05 ± 0.01 s^–1; in data set [1] (pH 5.0, ref 29) it was 0.049 ± 0.002 s^–1; in data set [1] (pH 7.5), 0.161 ± 0.005 s^–1. In data set [3], the dimer formation entry is “do not form dimers”.

Values taken from publication PMC4303305 (Biochemistry, 2014).
